Source: PubChem BioAssay (several laboratories)
Shown is part of a subset that was picked to be rich in hits.
CHOP UPR activ = activators of apoptotic arm of unfolded protein response (CHOP); CHO-CHOP luciferase reporter, UPR activation, luminescence; percent of tunicamycin response over DMSO baseline; activation, % at 10 µM; 0.34% of 330,000 active; AID 449763;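 active means at 10 µM dose, activation of 40% or more, normalized to positive control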;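 further: 100% = tunicamycin at 10 µg/mL and 0% = DMSO alone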
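measured by = luciferase luminescence | assay system = CHO-CHOP cells, stable luciferase reporter of PERK-eIF2a-CHOP signalling | amount = 500 reporter cells seeded per well | timing = 6 h compound exposure at 37 °C after overnight seeding | controls = positive tunicamycin 10 µg/mL, negative DMSO alone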
CHOP inhibitor = CHOP inhibition in unfolded protein response. CHO-K1 CHOP-promoter luciferase, tunicamycin-induced, 15-18 h. inhibition, % at 10 µM. 3.8% of 220,000 active;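 active means compounds that reduced the stress-induced luciferase reporter signal by more than about 70% of percent inhibition, limit read from the data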;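 further: 0% = tunicamycin plus vehicle and 100% = wells without tunicamycin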
UCH37 DUB inh = blocks the human deubiquitinase UCH37; Q9Y5K5; purified proteasome/UCH37, Ub-AMC cleavage fluorescence; inhibition, % (no concentration beside the values); 0.33% of 330,000 active;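 active means mean inhibition over replicate wells above about 20%, limit read from the data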;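 further: 0% = compound-free wells with enzyme and 100% = wells lacking proteasome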
Target sequence (Q9Y5K5 whole entry, looked up): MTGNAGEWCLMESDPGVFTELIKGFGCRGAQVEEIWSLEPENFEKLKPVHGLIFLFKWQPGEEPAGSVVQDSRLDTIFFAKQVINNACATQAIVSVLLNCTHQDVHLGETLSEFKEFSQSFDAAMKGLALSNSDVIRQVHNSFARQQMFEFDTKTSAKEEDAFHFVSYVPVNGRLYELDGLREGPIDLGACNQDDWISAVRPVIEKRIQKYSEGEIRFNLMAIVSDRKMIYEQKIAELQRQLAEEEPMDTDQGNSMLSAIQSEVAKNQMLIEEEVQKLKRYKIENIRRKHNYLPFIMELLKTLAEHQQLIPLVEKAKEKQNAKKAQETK
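Reagent: Ub-AMC substrate; assay system: Proteasome-associated human UCH37 deubiquitinase; controls: no-proteasome and no-compound wells; read-out: % inhibition of Ub-AMC cleavage fluorescence; timing: 30 min preincubation with enzyme, 25 min cleavage at room temperature; signal: AMC fluorescence from Ub-AMC cleavage, excitation 355 nm, emission 460 nm; buffer or medium: Tris-HCl pH 7.4 plus ovalbumin, ATP-MgCl2, DTT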
XBP1 UPR activ = adaptive UPR (XBP1) activation | CHO-XBP1 luciferase reporter, IRE1-XBP1 UPR activation, luminescence; percent of tunicamycin response, DMSO as zero | activation, % at 20 µM | 0.33% of 330,000 active | AID 463104;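 active means versus positive control, 20 µM dose yields 30% or more activation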;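 further: 100% = tunicamycin at 10 µg/mL and 0% = DMSO only wells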
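Material: IRE1-XBP1 luciferase reporter CHO line / Quantity: one thousand reporter cells per well / Buffer or medium: F12 with 10% serum / Compound: 20 µM single concentration, DMSO 1% / Times: 6 h treatment, 37 °C / Detection: Steady-Glo luciferase glow luminescence, 10 min after reagent addition / Benchmarks: tunicamycin high, DMSO low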
CTSL1 counter = cathepsin L1 inhibition, PFM18AAP counter-screen; 0.49% of 300,000 active; inhibition, % at 5.96 µM; AID 1906; recombinant F. hepatica cathepsin L1, Z-Leu-Arg-MCA fluorescence;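 active means inhibition above the mean of all tested compounds plus 3 SD, set per screening campaign, cut at about 17% in these data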;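 further: 0% = plate median of test compound wells and 100% = 1 µM Z-Phe-Ala-diazomethylketone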
CHOP confirm = confirmation of CHOP induction inhibitors; shares compounds with CHOP inhibitor; CHO-CHOP promoter luciferase reporter, tunicamycin-induced, luminescence; inhibition, % at 10 µM; 45% of 2,100 active;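 active means mean of three repeat readings of reporter signal inhibition above a set limit, cut at about 70% in these data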;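 further: 0% = tunicamycin plus vehicle and 100% = wells lacking tunicamycin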
CHOP UPR conf = apoptotic UPR (CHOP) activation, confirmed; shares compounds with CHOP UPR activ; CHO-CHOP cells, CHOP-luciferase reporter luminescence; percent of tunicamycin response, DMSO as zero; 64% of 1,000 active; activation, % at 10 µM; in the data active means activation above about 33%;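 further: 0% = DMSO wells and 100% = tunicamycin 10 µg/mL wells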
UPR XBP1 confirm = confirmation of adaptive unfolded protein response (XBP1) activators; shares compounds with XBP1 UPR activ; CHO-XBP1 IRE1-XBP1 luciferase reporter, luminescence; activation, % at 20 µM; 63% of 1,000 active; AID 485299;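 active means reporter signal at least 30% of the positive control's activation in two or more of four replicate wells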;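 further: plate controls were DMSO negative control for no effect and tunicamycin 10 µg/mL positive control for full effect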
* hit, by the source's call; . = no result given.

SMILES | CHOP UPR activ | CHOP inhibitor | UCH37 DUB inh | XBP1 UPR activ | CTSL1 counter | CHOP confirm | UPR XBP1 confirm | others
Cc1cccc(NC(=O)CSc2nc(C)c(CC(=O)c3ccc(Br)cc3)c(C)c2C#N)c1C | 28 | 103* | -3 | 48* | 4 | 106* | 98*
c1ccc(OCCOc2cccc3cccnc23)cc1 | 2 | 7 | 6 | 1 | -3 | . | .
COc1cc(/C=C(\C#N)C(=O)NCCc2ccccc2)cc(OC)c1O | -1 | -8 | 5 | -3 | 0 | . | .
COc1ccc(CCn2c(C3CCCCC3)nc3c(c(=O)c4ccccc4n3C)c2=O)cc1 | 6 | 100* | 7 | 34* | 4 | 47 | 82*
Cc1cccc(N2CCN(C(=S)Nc3ccc4nc(N5CCN(C)CC5)cc(C)c4c3)CC2C)c1 (stereo unspecified) | 8 | 106* | -22 | 62* | 3 | -14 | 47*
COc1cc(C=NN2CCN(Cc3ccc(Cl)cc3)CC2)ccc1OC(C)=O | . | . | 2 | . | . | . | .
CCOC(=O)c1c(C)[nH]c(C)c1C(=O)CSc1nnnn1-c1ccccc1 | 3 | -8 | 4 | 1 | 5 | . | .
Brc1ccc(CSc2nnc(Cc3c[nH]c4ccccc34)o2)cc1 | -1 | 103* | 4 | -1 | -4 | 12 | .
CCc1cc2c(C)ccc(C)c2nc1SCC(=O)Nc1c[nH]c(=O)[nH]c1=O | 0 | 101* | 0 | 52* | 8 | 40 | 37*
COCc1cc(C)nc(SCC(=O)Nc2cccc(C)c2C)c1C#N | 2 | 32 | 0 | -4 | -1 | . | .
CCOc1cc(C=NNC(N)=O)cc(Br)c1OCc1ccccc1F | . | . | 4 | . | . | . | .
Cc1ccc(Cn2c(SCC(=O)Nc3cc(C)on3)nc3ccccc3c2=O)cc1 | 2 | 104* | 4 | 52* | 3 | 124* | 48*
Cc1cc(NC(=O)CSc2nnc(-c3c[nH]c4ccccc34)n2-c2ccc(Cl)cc2)no1 | 4 | 106* | -1 | 40* | 7 | -20 | 9
COc1cc(C=Nn2nnnc2N)ccc1OC(C)=O | . | . | 4 | . | . | . | .
CCN(CC)c1ccc(C=Nn2c(C)nc3ccccc3c2=O)cc1 | . | . | -1 | . | . | . | .
CCOC(=O)c1c2ccc(OCC(=O)N/N=C/c3ccc(C)cc3)cc2n2ccccc12 | 158* | 104* | . | 123* | -3 | 114* | 106* | CHOP UPR conf=61*
CC(=NNC(=O)c1cc(C2CC2)nc2ccccc12)c1ccc(C)s1 | . | . | -41 | . | . | . | .
CCOc1ccc(/C=C/C(O)=C2/C(=O)NC3(C)CC2c2ccccc2O3)cc1OC (stereo unspecified) | 46* | 96* | -55 | 41* | -1 | 64 | 46* | CHOP UPR conf=19
COc1ccc(C=NNC(=O)Cc2n[nH]c(=O)[nH]c2=O)cc1 | . | . | 2 | . | . | . | .
Cc1ccc(Nc2nc(NCc3ccco3)c3ccccc3n2)cc1 | 22 | 106* | -55 | 61* | 9 | 115* | 72*
Cn1ccsc1=NS(=O)(=O)c1ccc(Br)cc1 | . | . | 1 | . | . | . | .
Nc1c(C(=O)Nc2ccc(S(=O)(=O)N3CCCC3)cc2)sc2nc3ccc(OC(F)(F)F)cc3cc12 | 311* | 106* | 4 | 194* | 2 | 112* | 162* | CHOP UPR conf=72*
Cc1ccc(C)c(NC(=O)/C(C#N)=C/c2cn(CC(=O)NCc3ccco3)c3ccccc23)c1 | 111* | 106* | -144 | 224* | 5 | 58 | 16 | CHOP UPR conf=51*
O=c1[nH]c2ccc(NC(=NS(=O)(=O)c3ccccc3)c3ccccc3)cc2[nH]1 | . | . | 1 | . | . | . | .
Cc1ccc(-c2nnc(-c3ccc(NC(=O)Cc4cccs4)cc3)o2)cc1 | 41* | 105* | -31 | 142* | 6 | 102* | 52* | CHOP UPR conf=15
SMILES | CHOP UPR activ | CHOP inhibitor | UCH37 DUB inh | XBP1 UPR activ | CTSL1 counter | CHOP confirm | UPR XBP1 confirm | others
CCCCCCCCCCn1c2c(c(=N)c3c1CCC3)CCC2 | 77* | 104* | 11 | 47* | -1 | . | 44* | CHOP UPR conf=70*
COc1ccc(C(CCNCc2ccc(F)cc2)c2ccc(F)cc2)cc1 (stereo unspecified) | 4 | 101* | 1 | 48* | 5 | 105* | 65*
Cc1cc(C)cc(NC(=O)/C(C#N)=C/c2cn(CC(=O)NCc3ccco3)c3ccccc23)c1 | 276* | 106* | -162 | 152* | 1 | 106* | 295* | CHOP UPR conf=44*
NC(=O)C(=O)NN=Cc1c(F)c(F)c(F)c(F)c1F | . | . | 6 | . | . | . | .
CCCc1cc(Nc2cccc(OCC)c2)n2ncnc2n1 | -2 | 31 | 4 | -1 | 5 | . | .
Cc1ccc(C=NNS(=O)(=O)c2ccccc2)o1 | . | . | 2 | . | . | . | .
CCC(=O)OCn1nnc2ccccc2c1=O | 0 | 32 | 5 | -3 | -23 | . | .
CCOc1ccc(C(=O)Nc2ccc(NC(=O)c3ccco3)c(Cl)c2)cc1Cl | 13 | 101* | -6 | 48* | 4 | 60 | 120*
COc1ccc(C=NNC(=O)c2ccncc2)cc1COc1ccc(NC(C)=O)cc1 | . | . | 8 | . | . | . | .
CC(C)c1c(C(=O)NN=Cc2ccc(OCc3ccccc3)cc2)nnn1-c1nonc1N | . | . | -20 | . | . | . | .
COC(=O)c1ccc2c(c1)C(C)(C)C(/C=C/c1ccc(OC)c(OC)c1OC)=[N+]2C | 64* | . | -164 | -14 | -1 | 141* | . | CHOP UPR conf=-11
O=C(O)c1ccc(COc2ccc3c4c(c(=O)oc3c2)CCC4)o1 | -4 | 6 | -75 | -1 | 1 | . | .
CC(C)Cn1c2c(c(=O)[nH]c1=O)C(C(F)(F)F)(C(F)(F)F)N=C(CCC1CCCCC1)N2 | 12 | 102* | -32 | 33* | 6 | 82* | 38*
O=C(/C=C/c1ccccc1)NC(NC(=S)Nc1cccc(Cl)c1)C(Cl)(Cl)Cl (stereo unspecified) | 36 | 111* | 3 | 51* | 18* | 42 | 30*
O=C(/C=C\c1cn(-c2ccccc2)nc1-c1ccccc1)Nc1nccs1 | 51* | 108* | -138 | 106* | 2 | 105* | 113* | CHOP UPR conf=18
